Here are results for 30 compounds from ChEMBL document CHEMBL4715924, “Virtual Screening Approach to Identifying a Novel and Tractable Series of Pseudomonas aeruginosa Elastase Inhibitors” (ACS Med Chem Lett, 2021).

Data set [1] deals with Pseudomonas aeruginosa PAO1. Briefly: Inhibition of Pseudomonas aeruginosa PAO1 LasB using ECR as substrate assessed as reduction in elastin hydrolysis at 50 uM incubated for 16 hrs by congo-red dye based spectrophotometry relative to control. In outline:
(§1)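 The enzyme source was LasB secreted into P. aeruginosa culture supernatant, with elastin congo-red as substrate. Elastin degradation releases congo-red dye into the supernatant, which is quantified spectrophotometrically.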

In data set [2] the target is T1, Angiotensin-converting enzyme (Oryctolagus cuniculus, UniProt P12822).
T1 sequence (P12822 whole entry): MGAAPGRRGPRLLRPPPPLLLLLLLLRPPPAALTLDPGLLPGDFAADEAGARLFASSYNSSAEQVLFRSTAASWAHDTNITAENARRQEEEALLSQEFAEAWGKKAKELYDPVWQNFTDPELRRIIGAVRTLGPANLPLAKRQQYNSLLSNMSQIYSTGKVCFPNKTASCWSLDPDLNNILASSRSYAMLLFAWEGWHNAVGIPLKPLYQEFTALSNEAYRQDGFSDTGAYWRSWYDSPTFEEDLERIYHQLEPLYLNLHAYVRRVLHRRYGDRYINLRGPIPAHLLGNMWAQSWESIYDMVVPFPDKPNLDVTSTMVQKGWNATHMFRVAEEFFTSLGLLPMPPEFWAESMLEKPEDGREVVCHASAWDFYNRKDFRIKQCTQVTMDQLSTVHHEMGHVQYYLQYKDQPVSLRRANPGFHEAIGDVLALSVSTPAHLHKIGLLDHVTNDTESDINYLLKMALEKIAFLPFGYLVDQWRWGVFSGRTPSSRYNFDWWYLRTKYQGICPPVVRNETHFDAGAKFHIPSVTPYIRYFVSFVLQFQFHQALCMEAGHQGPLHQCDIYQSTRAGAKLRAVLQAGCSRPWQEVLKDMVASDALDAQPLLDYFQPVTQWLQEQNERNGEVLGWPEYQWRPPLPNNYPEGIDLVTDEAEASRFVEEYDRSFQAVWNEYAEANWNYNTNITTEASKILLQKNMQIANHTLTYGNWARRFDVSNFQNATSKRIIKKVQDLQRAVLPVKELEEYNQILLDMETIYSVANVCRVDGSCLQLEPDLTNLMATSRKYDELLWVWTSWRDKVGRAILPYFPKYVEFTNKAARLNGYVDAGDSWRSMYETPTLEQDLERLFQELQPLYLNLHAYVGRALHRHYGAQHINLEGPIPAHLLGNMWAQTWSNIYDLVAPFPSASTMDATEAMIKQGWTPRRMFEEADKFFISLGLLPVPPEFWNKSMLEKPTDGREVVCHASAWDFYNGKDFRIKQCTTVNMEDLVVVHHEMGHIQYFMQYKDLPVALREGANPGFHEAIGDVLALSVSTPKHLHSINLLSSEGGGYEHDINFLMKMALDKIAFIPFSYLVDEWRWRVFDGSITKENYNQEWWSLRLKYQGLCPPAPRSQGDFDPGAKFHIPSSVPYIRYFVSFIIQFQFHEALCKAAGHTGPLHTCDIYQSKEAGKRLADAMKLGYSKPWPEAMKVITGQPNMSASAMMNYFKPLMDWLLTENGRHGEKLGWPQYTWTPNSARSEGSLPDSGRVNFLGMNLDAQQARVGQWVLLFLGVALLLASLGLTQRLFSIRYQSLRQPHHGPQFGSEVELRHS
The data set can be described thus: Inhibition of rabbit ACE using Abz-FRK(DNP)-P as substrate measured for every 30 sec for 5 mins by UV-fluorescence based assay.

Data set [3] can be described thus: Inhibition of Pseudomonas aeruginosa LasB using Abz-Ala-Gly-Leu-Ala-p-Nitro-Benzyl-Amide as substrate measured for every 60 sec for 30 mins by UV-fluorescence based assay. The procedure, abridged:
(§2)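 Purified LasB enzyme in a fluorometric inhibition assay adapted from a published method. Compounds were screened at a single concentration of 30 μM (follow-ups in duplicate), and selected compounds were retested over 0.4–200 μM in dose–response. A modified version added 0.01% Triton X-100 to the assay buffer.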

Data set [4] relates to Pseudomonas aeruginosa PAO1. The data set can be described thus: Inhibition of Pseudomonas aeruginosa PAO1 LasB using ECR as substrate assessed as reduction in elastin hydrolysis at 25 uM incubated for 16 hrs by congo-red dye based spectrophotometry relative to control. In outline:
as §1

Data set [5] can be described thus: Inhibition of Pseudomonas aeruginosa LasB using Abz-Ala-Gly-Leu-Ala-p-Nitro-Benzyl-Amide as substrate by micro-titer based fluorimetric assay. In outline: as §2
In data set [6] the target is T2, Interstitial collagenase (Homo sapiens, UniProt P03956).
T2 sequence (P03956 whole entry): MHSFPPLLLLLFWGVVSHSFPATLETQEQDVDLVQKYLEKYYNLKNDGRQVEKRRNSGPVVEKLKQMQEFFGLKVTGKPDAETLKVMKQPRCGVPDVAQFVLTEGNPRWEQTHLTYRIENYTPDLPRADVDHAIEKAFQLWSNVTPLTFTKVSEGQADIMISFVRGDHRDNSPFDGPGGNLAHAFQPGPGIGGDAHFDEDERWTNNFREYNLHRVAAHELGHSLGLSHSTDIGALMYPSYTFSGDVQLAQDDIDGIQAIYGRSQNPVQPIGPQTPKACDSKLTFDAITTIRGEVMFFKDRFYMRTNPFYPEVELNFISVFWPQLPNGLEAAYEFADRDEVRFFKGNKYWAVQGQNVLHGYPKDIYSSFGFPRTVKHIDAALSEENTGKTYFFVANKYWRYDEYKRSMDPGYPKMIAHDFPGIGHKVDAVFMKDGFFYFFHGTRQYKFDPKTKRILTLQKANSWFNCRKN
Briefly: Inhibition of human MMP1.

Data set [7] addresses 72 kDa type IV collagenase (Homo sapiens, UniProt P08253). Briefly: Inhibition of human MMP2.
Data set [8] addresses Collagenase 3 (Homo sapiens, UniProt P45452). The data set can be described thus: Inhibition of human MMP13.
Data set [9] relates to ACE (off-target) relative to Pseudomonas aeruginosa PAO1 LasB. The data set can be described thus: Selectivity index, ratio of Ki for rabbit ACE to Ki for Pseudomonas aeruginosa PAO1 LasB. It counts as toxicity. To be noted: read-out: Ratio Ki.

As a reminder, the inhibition is the relative decrease from the control value, in per cent. In general, Ki refers to the equilibrium dissociation constant of an inhibitor or competing ligand from its target. A higher Ki goes with a looser hold on the target. What is called IC50 is the concentration that gives 50% inhibition. A low value points to higher potency.

Some results are limits rather than exact numbers.

Chain of 72 kDa type IV collagenase (P08253 whole entry): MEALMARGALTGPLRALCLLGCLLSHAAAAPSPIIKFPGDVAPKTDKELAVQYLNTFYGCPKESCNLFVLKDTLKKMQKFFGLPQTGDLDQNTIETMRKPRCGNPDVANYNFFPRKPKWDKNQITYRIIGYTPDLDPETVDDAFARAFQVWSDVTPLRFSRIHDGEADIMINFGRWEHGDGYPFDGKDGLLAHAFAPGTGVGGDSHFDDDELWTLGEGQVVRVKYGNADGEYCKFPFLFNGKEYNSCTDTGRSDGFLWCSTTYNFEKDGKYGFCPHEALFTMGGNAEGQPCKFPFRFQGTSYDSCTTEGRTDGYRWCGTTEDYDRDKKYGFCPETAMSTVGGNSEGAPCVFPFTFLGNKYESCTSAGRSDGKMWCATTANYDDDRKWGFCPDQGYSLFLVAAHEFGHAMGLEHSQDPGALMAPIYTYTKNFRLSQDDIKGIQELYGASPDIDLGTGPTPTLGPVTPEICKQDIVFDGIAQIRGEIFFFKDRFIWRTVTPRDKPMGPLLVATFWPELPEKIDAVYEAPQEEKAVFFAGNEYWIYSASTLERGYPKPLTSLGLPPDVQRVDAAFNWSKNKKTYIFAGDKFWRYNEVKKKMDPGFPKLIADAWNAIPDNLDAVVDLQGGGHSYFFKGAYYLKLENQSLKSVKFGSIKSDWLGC

For the compound `O=C(O)CC1(C(=O)NCc2cc3ccccc3s2)Cc2ccccc2C1`, the inhibition in [1] came to 57%; in data set [4], 47%. The inhibition constant Ki in [2] is over 57 µM; in [3], 0.62 µM.

For `O=C(O)CC1(C(=O)NCc2ccccc2)Cc2ccccc2C1`, the inhibition turned out to be 54% in data set [1] and 43% in data set [4]. The inhibition constant (Ki) is over 57 µM in data set [2] and 1.75 µM in data set [3].

In the case of `O=C(O)CC1(C(=O)NCCc2nc3ccccc3[nH]2)Cc2ccccc2C1`, the inhibition in [1] worked out at 18%; in data set [4], 11%. Moreover, the values for the Ki in data set [2] and in data set [3] were over 57 µM and 13.6 µM, respectively.

As to `O=C(O)CC1(C(=O)NCc2cc3ccccc3[nH]2)Cc2ccccc2C1`, the inhibition in data set [1] worked out at 49%; in data set [4], 35%. Also, the Ki was over 57 µM in data set [2] and 1.08 µM in [3].

Regarding `Cn1c(CNC(=O)C2(CC(=O)O)Cc3ccccc3C2)cc2ccccc21`, the inhibition was 60% in [1] and 51% in data set [4]. Moreover, the Ki in data set [2] was over 57 µM; in [3] it was 0.69 µM.

`Cc1ccc2oc(CNC(=O)CC3(C(=O)O)Cc4ccccc4C3)cc2c1`: the inhibition in data set [1] was 2%. For the same compound, the Ki in data set [2] is over 57 µM; in data set [3] it was over 92 µM.

Consider `Cn1c(CNC(=O)C2(CC(=O)O)Cc3ccccc3C2)nc2ccccc21`, for which the inhibition was found to be 32% in data set [1] and 21% in data set [4]. Also, the figures for the inhibition constant (Ki) in [2] and in data set [3] were 18 µM and 12.5 µM, respectively.

As for `O=C(O)CC1(C(=O)NCc2c[nH]c3ccccc23)Cc2ccccc2C1`, the inhibition in data set [1] came to 35%; in [4] it was 23%. Besides, the Ki in [2] is over 57 µM; in data set [3], 3.54 µM.

In the case of `O=C(O)CC1(C(=O)NCCc2cc3ccccc3s2)Cc2ccccc2C1`, the values for the inhibition in data set [1] and in data set [4] were 28% and 18%, respectively. Moreover, the values for the Ki in data set [2] and in [3] were 40.6 µM and 4.85 µM, respectively.

In turn, `NC(=O)[C@H](Cc1ccc(O)cc1)NC(=O)[C@H](Cc1ccccc1)NC(=O)CS` returned a Ki in data set [5] of 41 nM.

Take `O=C(O)CC1(C(=O)NCc2coc3ccccc23)Cc2ccccc2C1`: the inhibition in data set [1] came out at 51%; in data set [4] it was 41%. Also, the inhibition constant Ki stood at 31.3 µM in [2] and 1.9 µM in data set [3].

In the case of `O=C(O)CC1(C(=O)NCc2cc3ccccc3o2)Cc2ccccc2C1`, the inhibition in [1] is 54%; in data set [4], 45%. The inhibitory constant (Ki) in data set [2] is over 57 µM; in data set [3], 1.4 µM.

With `O=C(O)CC1(C(=O)NCc2nc3ccccc3s2)Cc2ccccc2C1`, the inhibition in data set [1] was 79%; in data set [4], 69%. Further, the results for the inhibitory constant (Ki) in data set [2] and in [3] were over 57 µM and 0.16 µM, respectively. Also, the IC50 in data set [6], in [7] and in data set [8] was over 10 µM in each case. Besides, the selectivity ratio in [9] was over 356.

For `Cc1cc(Br)ccc1C(=O)NC1=NC(=O)CN1`, the Ki in [2] was over 57 µM; in [3], 18.1 µM.

Turning to `Cc1ccc2oc(CNC(=O)C3(CC(=O)O)Cc4ccccc4C3)cc2c1`, in [1], the inhibition amounted to 60%. Moreover, the Ki in data set [2] is over 57 µM; in data set [3], 0.45 µM.

`O=C(O)CC1(C(=O)NCc2ncc(-c3ccccc3)s2)Cc2ccccc2C1`: the figures for the inhibition in [1] and in data set [4] were 54% and 42%, respectively. Moreover, the Ki is over 57 µM in data set [2] and 1.19 µM in data set [3].

Regarding `O=C(O)CC1(C(=O)NCCc2cc3ccccc3[nH]2)Cc2ccccc2C1`, the inhibition was 25% in data set [1] and 18% in data set [4]. For the same compound, the Ki in data set [2] is over 57 µM; in data set [3], 4.34 µM.

Turning to `O=C(O)CC1(C(=O)NCc2nccs2)Cc2ccccc2C1`, the inhibition came out at 65% in data set [1] and 55% in data set [4]. The values for the Ki in data set [2] and in data set [3] were over 57 µM and 0.61 µM, respectively.

`Cc1ccccc1OCC(=O)N(CCC(=O)O)Cc1cccc(F)c1F`: the results for the inhibition constant (Ki) in data set [2] and in [3] were over 57 µM and 6.87 µM, respectively.

As for `O=C(O)CC1(C(=O)NCc2nc(-c3ccccc3)cs2)Cc2ccccc2C1`, the figures for the inhibition in [1] and in [4] were 76% and 68%, respectively. The Ki in data set [2] is over 57 µM; in [3] it was 0.12 µM. Besides, the IC50 in data set [6], in [7] and in data set [8] was over 10 µM in each case. Besides, the selectivity ratio in data set [9] is over 356.

Consider `C[C@H](NC(=O)C1(CC(=O)O)Cc2ccccc2C1)c1cc2ccccc2o1`, for which the inhibition is 47% in data set [1] and 37% in [4]. The Ki in data set [2] was over 57 µM; in data set [3] it was 3.21 µM.

With `Cn1cc(CNC(=O)CC2(C(=O)O)Cc3ccccc3C2)cn1`, the inhibition in [1] was 8%. Also, the inhibition constant Ki in data set [2] is over 57 µM; in data set [3], over 92 µM.

Turning to `CC(NC(=O)CC1(C(=O)O)Cc2ccccc2C1)c1cc2ccccc2o1` (racemic), the inhibition in data set [1] stood at 22%. In addition, the results for the Ki in data set [2] and in data set [3] were over 57 µM and 14.8 µM, respectively.

In the case of `O=C(O)CC1(C(=O)NCc2ccc3ccccc3n2)Cc2ccccc2C1`, the inhibition in data set [1] was determined as 63%. For the same compound, the Ki in [2] was over 57 µM; in data set [3] it was 0.61 µM.

On to `O=C(O)CC1(C(=O)NCc2nc3ccccc3[nH]2)Cc2ccccc2C1`, for which the inhibition in data set [1] was found to be 20%; in [4], 11%. For the same compound, the inhibitory constant (Ki) in [2] is over 57 µM; in data set [3], 21.5 µM.

For the compound `O=C(O)CC1(C(=O)NCCc2nc3ccccc3s2)Cc2ccccc2C1`, the inhibition in data set [1] was 21%; in data set [4], 11%. Moreover, the Ki was over 57 µM in [2] and 10.5 µM in data set [3].

As to `O=C(CC1(C(=O)O)Cc2ccccc2C1)NCc1ccc2ccccc2n1`, the inhibition in [1] turned out to be 7%. For the same compound, the Ki in data set [3] worked out at 76.2 µM.

As for `O=C(O)CC1(C(=O)NCCc2cc3ccccc3o2)Cc2ccccc2C1`, the inhibition in data set [1] amounted to 25%; in data set [4], 16%. In addition, the Ki was over 57 µM in data set [2] and 5.66 µM in data set [3].

For `Cn1cc(CNC(=O)C2(CC(=O)O)Cc3ccccc3C2)cn1`, in data set [1], the inhibition was determined as 42%. The Ki was over 57 µM in data set [2] and 4.04 µM in data set [3].

In the case of `C[C@@H](NC(=O)C1(CC(=O)O)Cc2ccccc2C1)c1cc2ccccc2o1`, the inhibition in [1] was determined as 44%; in data set [4], 33%. Further, the Ki was over 57 µM in data set [2] and 2.27 µM in [3].
